Laboratory results published in ChEMBL document CHEMBL5608187, “Discovery of pyridoquinoxaline-based new P-gp inhibitors as coadjutant against Multi Drug Resistance in cancer” (Eur J Med Chem, 2024).
The source made the active and inactive calls. No cut-off for these calls is given here.

Assays:
[1] = target: T1, ATP-dependent translocase ABCB1 (Homo sapiens, UniProt P08183); test: Inhibition of P-gp in human A498 cells assessed as increase in green fluorescence intensity at 0.1 to 10 uM incubated for 15 mins followed by incubation with EFFLUX-ID Green Detection Reagent and Hoeschst-33342 dye and measured after 30 mins by fluorescence analysis; assay type: cell-based; conditions: a498, 0.25 h, dose 0.1-10 µM
Procedure, shortened: (§1)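 5000 cells/well in phenol-red-free medium plated 24 h before; compounds 0.1, 1, 10 µM for 15 min, then EFLUXX-ID Green reagent (1:200) plus Hoechst-33342 1 µg/mL, 30 min 37 °C. Widefield imaging; median green intensity from 250 cells per well normalized to untreated wells. Mean ± SD of three wells; one-tailed t-test.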

[2] = target: T1, ATP-dependent translocase ABCB1; test: Inhibition of P-gp in human HCT-15 cells assessed as increase in green fluorescence intensity at 0.1 to 1 uM incubated for 15 mins followed by incubation with EFFLUX-ID Green Detection Reagent and Hoeschst-33342 dye and measured after 30 mins by fluorescence analysis; assay type: cell-based; conditions: hct-15, 0.25 h, dose 0.1-1 µM; procedure, shortened: as §1
[3] = target: T1, ATP-dependent translocase ABCB1; test: Inhibition of P-gp in human HCT-15 cells assessed as increase in green fluorescence intensity at 1 to 10 uM incubated for 15 mins followed by incubation with EFFLUX-ID Green Detection Reagent and Hoeschst-33342 dye and measured after 30 mins by fluorescence analysis; assay type: cell-based; conditions: hct-15, 0.25 h, dose 1-10 µM; procedure, shortened: as §1
U-87 MG [4] = test: Coadjutant activity against multidrug resistance in human U-87 MG cells assessed as potentiation of vincristine-induced cell growth inhibition at 0.25 to 4 uM incubated for 72 hrs in presence of 0.2 uM vincristine by SiR-DNA/CellTox Green Dye based fluorescence analysis; assay type: functional; conditions: U-87MG ATCC, dose 0.25-4 µM
Procedure, shortened: (§2)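 Growth by live-cell imaging: 500 cells/well plated with SiR-DNA and CellTox Green dye; serial dilutions in phenol-red-free complete medium added next day. Imaged at addition and at 72 h. Live cells = SiR-DNA nuclei minus CellTox-positive dead cells; percentage growth calculated. Three technical replicates; two-tailed t-test. Inhibitor paired with anticancer drug at fixed or scaled levels.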

SK-HEP1 [5] = test: Coadjutant activity against multidrug resistance in human SK-HEP1 cells assessed as potentiation of vincristine-induced cell growth inhibition at 4 uM incubated for 72 hrs in presence of 0.02 to 20 uM vincristine by SiR-DNA/CellTox Green Dye based fluorescence analysis; assay type: functional; procedure, shortened: as §2
HuP-T3 [6] = test: Coadjutant activity against multidrug resistance in human Hup-T3 cells assessed as potentiation of vincristine-induced cell growth inhibition by measuring cell growth at 4 uM incubated for 72 hrs in presence of 0.02 to 20 uM vincristine by SiR-DNA/CellTox Green Dye based fluorescence analysis; assay type: functional; design: scale not given: the % may be the effect or the level left; procedure, shortened: as §2
MeWo = test: Coadjutant activity against multidrug resistance in human MeWo cells assessed as potentiation of vincristine-induced cell growth inhibition at 4 uM incubated for 72 hrs in presence of 0.02 to 20 uM vincristine by SiR-DNA/CellTox Green Dye based fluorescence analysis; assay type: functional; procedure, shortened: as §2
U-87 MG [7] = test: Coadjutant activity against multidrug resistance in human U-87 MG cells assessed as potentiation of vincristine-induced cell growth inhibition at 4 uM incubated for 72 hrs in presence of 0.02 to 20 uM vincristine by SiR-DNA/CellTox Green Dye based fluorescence analysis; assay type: functional; conditions: U-87MG ATCC; procedure, shortened: as §2
A498 = test: Coadjutant activity against multidrug resistance in human A498 cells assessed as potentiation of vincristine-induced cell growth inhibition by measuring cell growth at 4 uM incubated for 72 hrs in presence of 0.02 to 20 uM vincristine by SiR-DNA/CellTox Green Dye based fluorescence analysis; assay type: functional; design: scale not given: the % may be the effect or the level left; procedure, shortened: as §2
HT-29 [8] = test: Cytotoxicity against human HT-29 cells assessed as inhibition of cell growth at 4 uM incubated for 72 hrs by SiR-DNA/CellTox Green Dye based fluorescence analysis; assay type: toxicity; conditions: ht-29, 72 h
Procedure, shortened: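 Single-agent control at 4 µM, no anticancer drug. 500 cells/well with SiR-DNA and CellTox Green; imaged at addition and 72 h. Live count = total nuclei minus dead cells, expressed as percent growth. Three technical replicates.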

SK-N-SH = test: Coadjutant activity against multidrug resistance in human SK-N-SH cells assessed as potentiation of etoposide-induced cell growth inhibition at 4 uM incubated for 72 hrs in presence of 0.04 to 40 uM etoposide by SiR-DNA/CellTox Green Dye based fluorescence analysis; assay type: functional; procedure, shortened: as §2
HT-29 [9] = test: Coadjutant activity against multidrug resistance in human HT-29 cells assessed as potentiation of cisplatin-induced cell growth inhibition at 4 uM incubated for 72 hrs in presence of 0.1 to 100 uM cisplatin by SiR-DNA/CellTox Green Dye based fluorescence analysis; assay type: functional
Procedure, shortened: (§3)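 Cisplatin co-treatment, 72 h imaging growth assay (SiR-DNA nuclei minus CellTox Green dead cells, 500 cells/well, phenol-red-free medium). Combinations: inhibitor fixed with cisplatin 0.1–100 µM, or cisplatin fixed at 0.25 µM with inhibitor 0.25–4 µM. Three technical replicates, mean ± SD; two-tailed t-test.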

SK-HEP1 [10] = test: Coadjutant activity against multidrug resistance in human SK-HEP1 cells assessed as potentiation of cisplatin-induced cell growth inhibition at 4 uM incubated for 72 hrs in presence of 0.1 to 100 uM cisplatin by SiR-DNA/CellTox Green Dye based fluorescence analysis; assay type: functional; procedure, shortened: as §3
HT-29 [11] = test: Coadjutant activity against multidrug resistance in human HT-29 cells assessed as potentiation of cisplatin-induced cell growth inhibition at 0.25 to 4 uM incubated for 72 hrs in presence of 0.25 uM cisplatin by SiR-DNA/CellTox Green Dye based fluorescence analysis; assay type: functional; conditions: dose 0.25-4 µM; procedure, shortened: as §3
HuP-T3 [12] = test: Coadjutant activity against multidrug resistance in human HuP-T3 cells assessed as potentiation of cisplatin-induced cell growth inhibition at 0.25 to 4 uM incubated for 72 hrs in presence of 0.25 uM cisplatin by SiR-DNA/CellTox Green Dye based fluorescence analysis; assay type: functional; conditions: dose 0.25-4 µM; procedure, shortened: as §3
SK-HEP1 [13] = test: Coadjutant activity against multidrug resistance in human SK-HEP1 cells assessed as potentiation of cisplatin-induced cell growth inhibition at 0.25 to 4 uM incubated for 72 hrs in presence of 0.25 uM cisplatin by SiR-DNA/CellTox Green Dye based fluorescence analysis; assay type: functional; conditions: dose 0.25-4 µM; procedure, shortened: as §3
HMC3 = test: Cytotoxicity against human HMC3 cells assessed as effect on cell viability at 0.1 to 100 uM incubated for 24 to 72 hrs by MTT assay; assay type: toxicity, cell-based; conditions: hmc3, 100 µM, dose lower 0.1 µM, time lower 24 hrs, dose upper 100 µM, time upper 72 hrs
Procedure, shortened: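 HMC3 microglia in high-glucose DMEM/10% FBS, 37 °C 5% CO2, treated 0.1–100 µM for 24, 48 or 72 h; vehicle-treated controls. MTT 0.5 mg/mL, 4 h 37 °C, formazan dissolved in DMSO, read at 540 nm; viability as percent of control. Three independent experiments in triplicate, mean ± S.E.M., one-way ANOVA with Tukey.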

HCT-116 (Homo sapiens) = test: Coadjutant activity against multidrug resistance in human HCT-116 cells assessed as potentiation of cisplatin-induced cell growth inhibition at 0.25 to 4 uM incubated for 72 hrs in presence of 0.25 uM cisplatin by SiR-DNA/CellTox Green Dye based fluorescence analysis; conditions: dose 0.25-4 µM

T1 sequence (P08183 whole entry): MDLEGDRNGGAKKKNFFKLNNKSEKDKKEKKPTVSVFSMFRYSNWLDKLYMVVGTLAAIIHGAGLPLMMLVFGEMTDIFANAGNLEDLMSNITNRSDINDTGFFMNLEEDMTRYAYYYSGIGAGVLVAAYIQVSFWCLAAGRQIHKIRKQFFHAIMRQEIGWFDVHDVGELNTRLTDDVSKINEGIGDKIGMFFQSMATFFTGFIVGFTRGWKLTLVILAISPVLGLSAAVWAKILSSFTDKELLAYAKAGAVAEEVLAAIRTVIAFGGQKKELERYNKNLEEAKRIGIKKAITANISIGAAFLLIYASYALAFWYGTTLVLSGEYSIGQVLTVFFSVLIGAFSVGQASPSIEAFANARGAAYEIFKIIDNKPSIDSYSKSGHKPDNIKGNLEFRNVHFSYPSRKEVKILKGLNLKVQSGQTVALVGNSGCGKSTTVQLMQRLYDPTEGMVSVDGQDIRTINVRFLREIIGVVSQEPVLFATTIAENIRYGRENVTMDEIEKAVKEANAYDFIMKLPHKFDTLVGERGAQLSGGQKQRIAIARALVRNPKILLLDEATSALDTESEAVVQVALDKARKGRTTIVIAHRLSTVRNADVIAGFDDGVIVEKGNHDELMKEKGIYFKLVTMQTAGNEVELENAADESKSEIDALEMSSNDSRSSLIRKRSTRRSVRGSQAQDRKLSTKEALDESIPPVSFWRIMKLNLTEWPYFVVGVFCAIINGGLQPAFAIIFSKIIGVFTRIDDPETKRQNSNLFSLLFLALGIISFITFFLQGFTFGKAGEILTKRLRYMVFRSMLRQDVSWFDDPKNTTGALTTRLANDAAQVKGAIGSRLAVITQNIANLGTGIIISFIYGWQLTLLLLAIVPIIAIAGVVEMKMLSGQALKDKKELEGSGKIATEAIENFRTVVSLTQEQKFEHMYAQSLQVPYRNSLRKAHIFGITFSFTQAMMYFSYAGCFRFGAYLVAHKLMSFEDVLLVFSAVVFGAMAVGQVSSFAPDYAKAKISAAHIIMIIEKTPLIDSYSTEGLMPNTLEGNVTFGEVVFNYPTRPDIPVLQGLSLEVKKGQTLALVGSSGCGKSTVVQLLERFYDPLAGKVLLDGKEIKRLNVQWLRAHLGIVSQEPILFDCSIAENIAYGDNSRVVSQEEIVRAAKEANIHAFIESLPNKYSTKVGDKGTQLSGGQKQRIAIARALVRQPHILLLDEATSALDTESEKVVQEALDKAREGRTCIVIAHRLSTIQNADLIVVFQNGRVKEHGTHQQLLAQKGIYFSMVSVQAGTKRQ

O=C(Nc1ccccc1)c1ccccc1OCc1nc2cc3cccnc3cc2nc1COc1ccccc1C(=O)Nc1ccccc1
inhibition (INH) [1]: Not Active | inhibition (INH) [2]: Dose-Dependent Effect | inhibition (INH) [3]: Active | Activity (U-87 MG [4]): Active | Activity (SK-HEP1 [5]): Active | Activity (HuP-T3 [6]): 50% | Activity (MeWo): Active | Activity (U-87 MG [7]): Active | Activity (A498): 50% | Activity (HT-29 [8]): Non-Toxic | Activity (SK-N-SH): Active | Activity (HT-29 [9]): inactive | Activity (SK-HEP1 [10]): inactive | Activity (HT-29 [11]): inactive | Activity (HuP-T3 [12]): inactive | Activity (SK-HEP1 [13]): inactive | Activity (HMC3): Non-Toxic | Activity (HCT-116 (Homo sapiens)): inactive
